Published values gathered from unrelated publications.
Compare with care: the assays were run in different laboratories.
Target: G protein-coupled receptor kinase 4 (GRK4, Homo sapiens, UniProt P32298)

The inhibition of `C=CC(=O)N1CCC([C@@H]2CCNc3c(C(N)=O)c(-c4ccc(Oc5ccccc5)cc4)nn32)CC1` is reported as 8% (enzyme activity, inhibitor; 1 µM).
The remaining binding of `CNS(=O)(=O)c1ccc(Nc2ncc(C(F)(F)F)c(N3CCC[C@](C)(O)C3)n2)c(C)c1` is reported as 100% (binding, competition with immobilised ligand; 1 µM).
`C=CC(=O)N1CCC[C@@H](n2nc(-c3ccc(Oc4ccccc4)cc3)c3c(N)ncnc32)C1` has an inhibition of 3% (enzyme activity, inhibitor; 1 µM).
For `CC(C)S(=O)(=O)c1ccc2nccc(Nc3ccc4sc(C5CCCC5)nc4c3)c2c1`, the activity vs control was 112% (enzyme activity, inhibitor; 1 µM).
`C1=C/COCc2cc(ccc2OCCN2CCCC2)Nc2nccc(n2)-c2cccc(c2)COC/1` gave a remaining binding of 13% (binding; 0.1 µM).
`CN1CCN(C(=O)c2ccc(NC(=O)Nc3ccc(N(C)c4ccnc(Nc5ccc(CS(C)(=O)=O)cc5)n4)cc3)cc2)CC1` has a remaining binding of 4.5% (binding; 1 µM).
`C[C@]1(O)CCCN(c2nc(Nc3ccc(S(=O)(=O)N[C@H]4CC[C@H](CN5CCN(c6ccc(C7CCC(=O)NC7=O)cc6F)CC5)CC4)cc3F)ncc2C(F)(F)F)C1` (stereo partly drawn) has a remaining binding of 87% (binding, competition with immobilised ligand; 1 µM).
For `Cc1ccc(NC(=O)c2ccnc(C(F)(F)F)c2)cc1-c1cc(OCCO)nc(N2CCOCC2)c1`, the remaining binding was 99% (binding; 1 µM).
For `CCCCC(=O)Nc1ccc(-c2ccc3ncn(CCC)c(=O)c3c2)cn1`, the remaining binding was 93% (binding, competition with immobilised ligand; 0.5 µM).
